{"source": "ChEMBL document CHEMBL1142193", "about": "“Dual targeting of GyrB and ParE by a novel aminobenzimidazole class of antibacterial compounds” (2007)", "key": {"[1]": {"test_system": "Staphylococcus aureus", "assay": "Inhibition of protein synthesis in Staphylococcus aureus ATCC 29213 assessed as [3H]aminoacid incorporation", "format": "functional"}, "[2]": {"test_system": "Staphylococcus aureus", "assay": "Inhibition of RNA synthesis in Staphylococcus aureus ATCC 29213 assessed as [3H]uridine incorporation", "format": "functional", "summary_of_the_method": "(§1)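 Log-phase cells exposed in duplicate to compound at 5x MIC; labelled-precursor uptake measured over 15 min, stopped with 10% trichloroacetic acid. Incorporation expressed as percent of untreated control (taken as 100%).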"}, "[3]": {"test_system": "Streptococcus pneumoniae", "assay": "Antibacterial activity against Streptococcus pneumoniae ATCC BAA-255 after 18 to 20 hrs", "format": "functional", "summary_of_the_method": "(§2)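 MICs followed CLSI guidelines. Strains were grown overnight at 35°C on solid medium. Inocula were prepared with a Prompt system. Compounds were serially diluted twofold in 100% DMSO at 200x and diluted 1:200 into medium, for a final 0.5% DMSO. Plates were incubated at 35°C for 18 to 20 h and read visually. A twofold MIC variation was taken as assay error.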"}, "[4]": {"test_system": "Staphylococcus aureus", "assay": "Antibacterial activity against Staphylococcus aureus ATCC 29213 without plasmid", "format": "functional"}, "[5]": {"test_system": "Enterococcus faecalis", "assay": "Antibacterial activity against Enterococcus faecalis ATCC 29212 with GyrB T167A and ParE T169A mutation after 18 to 20 hrs", "format": "functional", "summary_of_the_method": "as §2"}, "[6]": {"test_system": "Streptococcus pneumoniae", "assay": "Antibacterial activity against Streptococcus pneumoniae ATCC BAA-255 with GyrB T172A and ParE T172A mutation after 18 to 20 hrs", "format": "functional", "summary_of_the_method": "as §2"}, "[7]": {"test_system": "Streptococcus pneumoniae", "assay": "Antibacterial activity against novobiocin-resistant Streptococcus pneumoniae ATCC BAA-255 with GyrB S127L mutation after 18 to 20 hrs", "format": "functional", "summary_of_the_method": "as §2"}, "[8]": {"test_system": "Streptococcus pneumoniae", "assay": "Antibacterial activity against Streptococcus pneumoniae ATCC BAA-255 with ParE T172I mutation after 18 to 20 hrs", "format": "functional", "summary_of_the_method": "as §2"}, "[9]": {"test_system": "Staphylococcus aureus", "assay": "Antibacterial activity against Staphylococcus aureus ATCC 29213 carrying plasmid expressing GyrB R144I mutant", "format": "functional"}, "[10]": {"test_system": "Staphylococcus aureus", "assay": "Antibacterial activity against Staphylococcus aureus ATCC 29213 with GyrB T173N and GrlB T166A mutation after 18 to 20 hrs", "format": "functional", "summary_of_the_method": "as §2"}, "[11]": {"test_system": "Staphylococcus aureus", "assay": "Antibacterial activity against Staphylococcus aureus ATCC 29213 with GyrB R144I mutation without plasmid", "format": "functional"}, "[12]": {"test_system": "Escherichia coli", "assay": "Reduction in steady-state levels of supercoiled pUC18 in Escherichia coli CAG12184 tolC mutant", "format": "functional, organism-based", "summary_of_the_method": "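Cells carrying pUC18 grown at 37°C in caMHB with 100 µg/ml ampicillin to OD600 0.5, then exposed 1 h at 37°C with shaking to a twofold dilution series spanning the MIC. Plasmid isolated, concentrated, run on 1% TBE-agarose alongside supercoiled markers for 16 h, stained with ethidium bromide.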"}, "[13]": {"test_system": "Staphylococcus aureus", "assay": "Antibacterial activity against Staphylococcus aureus ATCC 29213 after 18 to 20 hrs", "format": "functional", "summary_of_the_method": "as §2"}, "[14]": {"test_system": "Enterococcus faecalis", "assay": "Antibacterial activity against Enterococcus faecalis ATCC 29212 with GyrB T167I and ParE T169A mutation after 18 to 20 hrs", "format": "functional", "summary_of_the_method": "as §2"}, "[15]": {"test_system": "Enterococcus faecalis", "assay": "Antibacterial activity against Enterococcus faecalis ATCC 29212 with ParE T169A mutation after 18 to 20 hrs", "format": "functional", "summary_of_the_method": "as §2"}, "[16]": {"test_system": "Streptococcus pneumoniae", "assay": "Antibacterial activity against Streptococcus pneumoniae ATCC BAA-255 with ParE T172A mutation after 18 to 20 hrs", "format": "functional", "summary_of_the_method": "as §2"}, "[17]": {"test_system": "Enterococcus faecalis", "assay": "Antibacterial activity against Enterococcus faecalis ATCC 29212 after 18 to 20 hrs", "format": "functional", "summary_of_the_method": "as §2"}, "[18]": {"test_system": "Staphylococcus aureus", "assay": "Antibacterial activity against Staphylococcus aureus ATCC 29213 with GyrB T173I and GrlB T166A mutation after 18 to 20 hrs", "format": "functional", "summary_of_the_method": "as §2"}, "[19]": {"test_system": "Haemophilus influenzae", "assay": "Antibacterial activity against novobiocin-resistant Haemophilus influenzae ATCC 51907 with GyrB R140C mutation after 18 to 20 hrs", "format": "functional", "summary_of_the_method": "as §2"}, "[20]": {"test_system": "Staphylococcus aureus", "assay": "Antibacterial activity against Staphylococcus aureus ATCC 29213 carrying plasmid expressing wild type GyrB", "format": "functional"}, "[21]": {"test_system": "Staphylococcus aureus", "assay": "Antibacterial activity against Staphylococcus aureus ATCC 29213 with GyrB T173I mutation without plasmid", "format": "functional"}, "[22]": {"test_system": "Staphylococcus aureus", "assay": "Antibacterial activity against Staphylococcus aureus ATCC 29213 carrying plasmid expressing GyrB T173N mutant", "format": "functional"}, "[23]": {"test_system": "Staphylococcus aureus", "assay": "Inhibition of DNA synthesis in Staphylococcus aureus ATCC 29213 assessed as [3H]thymidine incorporation", "format": "functional", "summary_of_the_method": "as §1"}, "[24]": {"test_system": "Haemophilus influenzae", "assay": "Antibacterial activity against novobiocin-resistant Haemophilus influenzae ATCC 51907 with GyrB R140H mutation after 18 to 20 hrs", "format": "functional", "summary_of_the_method": "as §2"}, "[25]": {"test_system": "Haemophilus influenzae", "assay": "Antibacterial activity against Haemophilus influenzae ATCC 51907 after 18 to 20 hrs", "format": "functional", "summary_of_the_method": "as §2"}, "[26]": {"test_system": "Staphylococcus aureus", "assay": "Antibacterial activity against Staphylococcus aureus ATCC 29213 with GyrB T173N mutation after 18 to 20 hrs", "format": "functional", "summary_of_the_method": "as §2"}, "[27]": {"test_system": "Enterococcus faecalis", "assay": "Antibacterial activity against Enterococcus faecalis ATCC 29212 with GyrB T167A mutation after 18 to 20 hrs", "format": "functional", "summary_of_the_method": "as §2"}, "[28]": {"test_system": "Haemophilus influenzae", "assay": "Antibacterial activity against Haemophilus influenzae ATCC 51907 with GyrB T169I mutation after 18 to 20 hrs", "format": "functional", "summary_of_the_method": "as §2"}, "[29]": {"test_system": "Staphylococcus aureus", "assay": "Antibacterial activity against Staphylococcus aureus ATCC 29213 with GyrB T173N mutation without plasmid", "format": "functional"}, "[30]": {"test_system": "Enterococcus faecalis", "assay": "Antibacterial activity against Enterococcus faecalis ATCC 29212 with GyrB T167I mutation after 18 to 20 hrs", "format": "functional", "summary_of_the_method": "as §2"}, "[31]": {"test_system": "Staphylococcus aureus", "assay": "Antibacterial activity against Staphylococcus aureus ATCC 29213 carrying plasmid expressing GyrB T173I mutant", "format": "functional"}, "[32]": {"test_system": "Staphylococcus aureus", "assay": "Antibacterial activity against novobiocin-resistant Staphylococcus aureus ATCC 29213 with GyrB R144I mutation after 18 to 20 hrs", "format": "functional", "summary_of_the_method": "as §2"}, "[33]": {"test_system": "Staphylococcus aureus", "assay": "Antibacterial activity against Staphylococcus aureus ATCC 29213 with GyrB T173I mutation after 18 to 20 hrs", "format": "functional", "summary_of_the_method": "as §2"}, "[34]": {"test_system": "Haemophilus influenzae", "assay": "Antibacterial activity against novobiocin-resistant Haemophilus influenzae ATCC 51907 with GyrB R140L mutation after 18 to 20 hrs", "format": "functional", "summary_of_the_method": "as §2"}}, "note": "Activity calls are given as the source filed them. No cut-off for these calls is given here."}
{"smiles": "CO[C@H]1/C=C/O[C@@]2(C)Oc3c(C)c(O)c4c(O)c(c(/C=N/N5CCN(C)CC5)c(O)c4c3C2=O)NC(=O)/C(C)=C\\C=C\\[C@H](C)[C@H](O)[C@@H](C)[C@@H](O)[C@@H](C)[C@H](OC(C)=O)[C@@H]1C", "values": [{"measurement": "Activity", "setting": "[1]", "result": "Active"}, {"measurement": "Activity", "setting": "[2]", "result": "Active"}]}
{"smiles": "CCNC(=O)Nc1nc2cc(-c3cnc(OC)nc3)c(OC)cc2[nH]1", "values": [{"measurement": "MIC", "setting": "[3]", "result": 0.5, "unit": "µg/mL"}, {"measurement": "MIC", "setting": "[4]", "result": 2, "unit": "µg/mL"}, {"measurement": "Inhibition", "setting": "[1]", "result": 20, "unit": "%"}, {"measurement": "MIC", "setting": "[5]", "result": "> 64", "unit": "µg/mL"}, {"measurement": "MIC", "setting": "[6]", "result": 64, "unit": "µg/mL"}, {"measurement": "MIC", "setting": "[7]", "result": 0.5, "unit": "µg/mL"}, {"measurement": "MIC", "setting": "[8]", "result": 4, "unit": "µg/mL"}, {"measurement": "MIC", "setting": "[9]", "result": 2, "unit": "µg/mL"}, {"measurement": "MIC", "setting": "[10]", "result": "> 64", "unit": "µg/mL"}, {"measurement": "MIC", "setting": "[11]", "result": 2, "unit": "µg/mL"}, {"measurement": "Activity", "setting": "[12]", "result": "Dose-dependent effect"}, {"measurement": "MIC", "setting": "[13]", "result": 2, "unit": "µg/mL"}, {"measurement": "Inhibition", "setting": "[2]", "result": 20, "unit": "%"}, {"measurement": "MIC", "setting": "[14]", "result": "> 64", "unit": "µg/mL"}, {"measurement": "MIC", "setting": "[15]", "result": 8, "unit": "µg/mL"}, {"measurement": "MIC", "setting": "[16]", "result": 8, "unit": "µg/mL"}, {"measurement": "MIC", "setting": "[17]", "result": 1, "unit": "µg/mL"}, {"measurement": "MIC", "setting": "[18]", "result": "> 64", "unit": "µg/mL"}, {"measurement": "MIC", "setting": "[19]", "result": 2, "unit": "µg/mL"}, {"measurement": "MIC", "setting": "[20]", "result": 2, "unit": "µg/mL"}, {"measurement": "MIC", "setting": "[21]", "result": 8, "unit": "µg/mL"}, {"measurement": "MIC", "setting": "[22]", "result": 8, "unit": "µg/mL"}, {"measurement": "Inhibition", "setting": "[23]", "result": 80, "unit": "%"}, {"measurement": "MIC", "setting": "[24]", "result": 2, "unit": "µg/mL"}, {"measurement": "MIC", "setting": "[25]", "result": 4, "unit": "µg/mL"}, {"measurement": "MIC", "setting": "[26]", "result": 16, "unit": "µg/mL"}, {"measurement": "MIC", "setting": "[27]", "result": 0.5, "unit": "µg/mL"}, {"measurement": "MIC", "setting": "[28]", "result": "> 64", "unit": "µg/mL"}, {"measurement": "MIC", "setting": "[29]", "result": 8, "unit": "µg/mL"}, {"measurement": "MIC", "setting": "[30]", "result": 1, "unit": "µg/mL"}, {"measurement": "MIC", "setting": "[31]", "result": 8, "unit": "µg/mL"}, {"measurement": "MIC", "setting": "[32]", "result": 4, "unit": "µg/mL"}, {"measurement": "MIC", "setting": "[33]", "result": 16, "unit": "µg/mL"}, {"measurement": "MIC", "setting": "[34]", "result": 4, "unit": "µg/mL"}]}
